These entries were drawn from the full list.
Apaf1 activ: activators of human Apaf-1 apoptosome. O14727. Apaf-1 apoptosome caspase-3 activation, DEVD-Rh110 fluorescence; stronger effect = lower value. activity change, negative = activation, % at 20 µM. hit rate 0.31% among 330,000;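 active = activity change at or below -40% at 20 µM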
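Assay system – biochemical Apaf-1 apoptosome reconstitution · Medium – 20 mM HEPES buffer, pH 7.5, containing CHAPS and BSA · Incubation – 30 min preincubation, 50 min reaction, room temperature · Measured by – Caspase-3-released Rh110 fluorescence, 540 nm emission, 480 nm excitation · Read-out – Caspase-3 cleavage activity downstream of Apaf-1 activation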
Rh110 interf act: Rh110 signal interference in Apaf-1 activator counter-screen; fluorescence interference (activity change), % at 20 µM, hits read low; 980 tested, under 10 active; AID 504616; shares compounds with Apaf1 activ; Rh110 fluorescence interference, quenched caspase reaction, Ex480/Em540;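 active = mean activity change at or below -40% when tested at 20 µM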
Apaf-1 act conf: confirmation of human Apaf-1 activators; reconstituted apoptosome caspase-3 activity, DEVD-Rh110 fluorescence; stronger effect = lower value; AID 504617; activity change, negative = activation, % at 20 µM; hit rate 5% among 980; shares compounds with Apaf1 activ;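 active = mean activity change at or below -40%, meaning activation of 40% or more, at 20 µM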
Apaf1 act interf: Apaf-1 activator counter-screen fluorescence artifact | AID 588592 | fluorescence interference counterscreen, Apaf-1 activator assay | EC50, µM | 55 tested, under 10 active | shares compounds with Apaf1 activ; call rule not given here
Numbers stand for hits; - = inactive; . = no result given.

SMILES	Apaf1 activ	Rh110 interf act	Apaf-1 act conf	others
CC1Cc2ccccc2N1CC(=O)Nc1ccc(S(=O)(=O)N(C)C)cc1 (centres undefined)	-444	-	-
O=C1C(Cl)=C(N2CCCCC2)C(=O)C(Cl)=C1c1cnc(N2CCCCC2)s1	-	.	.
COc1ccc2nc(C)cc(N/N=C/c3ccccc3)c2c1	-	.	.
O=C(Nc1ccccc1)Oc1ccc[nH]c1=O	-	.	.
CCOC(=O)C1Nc2ccccc2C2C(O)C(O)CC12 (centres undefined)	-	.	.
Cc1[nH]n(-c2ccccc2)c(=O)c1/C=N\NC(=O)C1COc2ccccc2O1 (centres undefined)	-	.	.
COCc1cc(=O)oc2cc(NC(=O)c3ccc(C(C)(C)C)cc3)ccc12	-64	-	-
Cc1ccc(S(=O)(=O)NCc2ccc3c(c2)cc(C)n3C)cc1	-	.	.
O=C(CSc1nc2ccccc2s1)N/N=C/c1ccco1	-62	-	-
Cc1cc(C)c(S(=O)(=O)/N=C2\C=C(NS(=O)(=O)c3ccccc3)C(=O)c3ccccc32)c(C)c1	-	.	.
C=CCC[C@@H](Cc1ccc(F)cc1)C(=O)OC[C@H]1CCCN1C(=O)[C@@H](CC=C)CC(=O)N[C@H](CO)Cc1ccccc1	-	.	.
CCCCCCCCCCCCCCCC[n+]1ccc(/C=N/O)cc1	-	.	.
O=C(Cc1cc(=O)[nH][nH]1)N/N=C/c1cccc2ccccc12	-	.	.
NC(=NCCc1c[nH]c2ccccc12)NS(=O)(=O)c1ccc(F)cc1	-46	-	-
O=C(O)/C=C/C(=O)c1ccc(O)cc1	-83	-	-
COc1ccc(CCN(C)C(=O)C2CC(=O)N(Cc3ccc(C)cc3)C2)cc1OC (centres undefined)	-	.	.
Cc1cc(C)c2nc(N(CCN(C)C)C(=O)c3ccc(S(=O)(=O)N(C)CC4CCCO4)cc3)sc2c1 (centres undefined)	-	.	.
CN1CCc2c(C#N)c(N3CCCCC3)nc(NCc3ccccc3)c2C1	-	.	.
CCOc1cc(CNc2ccc3cn[nH]c3c2)ccc1OC	-	.	.
CC(C)COc1ccc(C(=O)Nc2scc(-c3ccc(Cl)cc3Cl)c2C(N)=O)cc1	-	.	.
C=C(C)C(=O)Nc1cccc(C2=NOC3(C2)C[C@@H](C(N)=O)N(C(=O)c2ccc(Cl)cc2)C3)c1 (some centres undefined)	-204	-	-127	Apaf1 act interf=-
CC(C)c1nc(SCC(=O)c2c[nH]c3ccccc23)n[nH]1	-41	-	-
O=C1C=C(Nc2ccccc2C(=O)O)c2ccccc2C1=O	-	.	.
Cc1ccc(S(=O)(=O)N(C)C)cc1NC(=O)c1ccccc1SCC(=O)N1CCCC1	-	.	.
Cc1ccc(NC(=O)c2ccc(OC(=O)COc3ccc(Cl)cc3C)cc2)cc1	-486	-	-
SMILES	Apaf1 activ	Rh110 interf act	Apaf-1 act conf	others
COc1ccc(/C=C2/C(=O)N(c3ccccc3)N=C2C)cc1OC	-	.	.
C#CCOCCOCCOCCNc1nc(N2CCN(C(=O)[C@H]([C@@H](C)CC)n3cc([C@@H](N)CO)nn3)CC2)nc(N2CCN(C(=O)[C@H](Cc3cc4ccccc4[nH]3)n3cc([C@@H](N)Cc4ccc(O)cc4)nn3)CC2)n1	-	.	.
Cc1c2ccccc2nc2c(F)c(NCCO)c(F)c(F)c12	-	.	.
Nc1c(S(=O)(=O)c2cccs2)c2nc3ccccc3nc2n1CCc1ccccc1	-	.	.
O=c1[nH]c(Nc2ccccc2)cc2ccccc12	-	.	.
CC(=C/c1ccco1)/C=N/NC(=O)CSc1nnc(SCc2ccc(C)cc2)s1	-90	-	-
Cc1cccc(NC(=O)c2cc(NC(=O)C3CCCCC3C(=O)O)ccc2N2CCOCC2)c1 (centres undefined)	-127	-	-
Cc1[nH]n(-c2ccccc2)c(=O)c1/C=N/NC(=O)c1ccc(O)cc1O	-	.	.
CC(C)c1ccc(/C=N/NC(=O)c2ccccc2Cl)cc1	-194	-	-
CC(C)Cn1c(N)c(C(=O)COC(=O)C2CCCCC2)c(=O)n(C)c1=O	-	.	.
CC(C)c1c(Cl)c(O)c(-c2ccccc2)c(=O)n1-c1ccc(F)cc1	-40	-	-
O=C(NCc1cccs1)c1cccc(S(=O)(=O)N2CCCCC2)c1	-	.	.
CCC(C)Sc1ccc(-c2nc3ccc(C)cn3c2NC2CCCCC2)cc1 (centres undefined)	-	.	.
COc1ccc(-n2c(N)c(C(=O)NCc3ccco3)c3nc4ccccc4nc32)c(OC)c1	-	.	.
O=C1C(c2ccccc2)=[N+]([O-])c2ccccc21	-	.	.
COc1ccc(OC)c2c1cc(C(=O)N[C@H](C(=O)N1CCC[C@H]1C(=O)O)C(C)C)n2C	-	.	.
CCOc1ccccc1N1CCN(C(=O)C2c3ccccc3Oc3ccccc32)CC1	-	.	.
O=[N+]([O-])c1ccccc1-c1ccc(C(=S)N2CCCC2)o1	-	.	.
O=[N+]([O-])c1cc(Br)c(O)c(C=Nc2ccc(N3CCOCC3)cc2)c1	-	.	.
CN(C)c1cccc2c1c(NC(=O)Nc1ccccc1)nn2C	-	.	.
COc1ccc(S(N)(=O)=O)cc1-c1nnc2c3ccccc3c(C)nn12	-54	-	-
CC1(C(=O)NC2CCCC2)CCC(=O)N1Cc1ccccc1Cl (centres undefined)	-106	-	-
CCc1ccc(S(=O)(=O)/N=C2\C=C(Nc3ccc(O)cc3)C(=O)c3ccccc32)cc1	-	.	.
C/C(=N\Nc1ccc([N+](=O)[O-])cc1)c1ccc(C#N)cc1	-44	-	-
C[C@@H](CN1CCC[C@H]1CN1C(N)=NC[C@@H]1Cc1ccccc1)N1C[C@@H](Cc2ccccc2)N(CCc2ccc(Cl)c(Cl)c2)C1=N	-	.	.
SMILES	Apaf1 activ	Rh110 interf act	Apaf-1 act conf	others
COC(=O)C1=C(C)N(Cc2ccccc2)C(=NCCc2cccnc2)N[C@H]1c1ccc(Br)cc1	-	.	.
COc1ccc(/C=N/NC(=O)c2ccc(CSc3nncn3C)cc2)cc1OC	-192	-	-
Cc1cc(C)cc(NC(=O)C2C3C=CC4(O3)C2C(=O)N(CCCN2CCCCC2)C4C(=O)NC2CCCCC2)c1 (centres undefined)	-325	-	-
OC(COc1c(Cl)cc(Cl)cc1Cl)CN1CCCCC1 (centres undefined)	-88	-	-
Nc1ccc(Br)c2cccnc12	-	.	.
COCCn1c(N)c(C(=O)OCc2ccccc2)c2nc3ccccc3nc21	-	.	.
Fc1ccc(NC(=S)Nc2cccc3ccccc23)cc1F	-	.	.
COc1cc2sc3ccc(-c4ccc(N(C)C)nc4)cc3c(=O)c2cc1OC	-	.	.
NC(=O)CSc1nc2c(sc3ccccc32)c(=O)n1CCCN1CCOCC1	-236	-	-
COc1cc(NC(C)CCCN)c2ncccc2c1 (centres undefined)	-	.	.
CC1=NN(c2ccc(C(F)(F)F)cn2)C(=O)C1	-	.	.

Compound activity deposited in PubChem BioAssay by Sanford-Burnham Center for Chemical Genomics.
